Fewer inactive variants are shown than the library holds.
B1: tRNA (parent)
chain: GUUCCGUUGGCGUAAUGGUAACGCGUCUCCCUCCUAAGGAGAAGACUGCGGGUUCGAGUCCCGUACGGAACG

Variants of: B1
Assay: yeast fitness relative to wild type (ratio to wild type); higher = fitter; tRNA-Arg(CCU), competitive growth, 37 C, YPD
Summary of the method: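 Variants of the tRNA-Arg(CCU) gene were chemically synthesised with a 3% per-site mutation rate across 69 sites and placed at the native genomic locus in Saccharomyces cerevisiae. Six parallel replicates of the pooled strains were competed in YPD at 37°C for 24 hours, and gene amplicons from the start and end populations were read by 100-nucleotide paired-end sequencing. Darwinian fitness relative to wild type was derived from changes in genotype frequencies. Genotypes required ≥ 100 starting reads, and estimates < 0.5 were set to 0.5.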
A40U G51C showed a yeast fitness of 0.518.
Work on A40U G52A C60U G63C yielded a yeast fitness of 0.661.
A40U G52C showed a yeast fitness of 0.608.
In the case of A40U G52C C60G, the yeast fitness is reported as ≤ 0.5.
With A40U G56A G58C the yeast fitness was 0.786.
Work on A40U G63A yielded a yeast fitness of 0.721.
In the case of A40U G63C, the yeast fitness is reported as 0.729.
In the case of A40U G67A, the yeast fitness is reported as 0.82.
With A40U G67A A70C the yeast fitness was 0.572.
Variant A40U G68A has a yeast fitness of 0.923.
For A40U U47C A65C, the yeast fitness was 0.534.
With A40U U47C A69U the yeast fitness was 0.815.
For A40U U53A C61U, the yeast fitness was ≤ 0.5.
A40U U53C showed a yeast fitness of 0.735.
Variant A40U U54A has a yeast fitness of 0.576.
Variant A40U U54C has a yeast fitness of 0.802.
Variant A40U U54C C62U has a yeast fitness of 0.528.
In the case of A40U U64A, the yeast fitness is reported as 0.675.
In the case of A40U U64C A70U, the yeast fitness is reported as 0.727.
Variant G41A A42C has a yeast fitness of 0.726.
Work on G41A A42C A65C yielded a yeast fitness of 0.565.
Work on G41A A42G yielded a yeast fitness of 0.911.
In the case of G41A A42U G50C A70G, the yeast fitness is reported as ≤ 0.5.
With G41A A43G the yeast fitness was 0.81.
In the case of G41A A43G A70U, the yeast fitness is reported as 0.659.
G41A A43G C60U gave a yeast fitness of 0.507.
Variant G41A A43G C60U A70C has a yeast fitness of 0.542.
In the case of G41A A43G C66A, the yeast fitness is reported as ≤ 0.5.
Variant G41A A45G G56A has a yeast fitness of 0.582.
In the case of G41A A45U G58U C60A, the yeast fitness is reported as 0.583.
In the case of G41A A45U U47A C62U A69U, the yeast fitness is reported as ≤ 0.5.
In the case of G41A A57U C60A G68C, the yeast fitness is reported as ≤ 0.5.
With G41A A70C the yeast fitness was 0.901.
G41A A70U showed a yeast fitness of 0.977.
G41A C46G G48A U54C C55U A70C showed a yeast fitness of 0.542.
With G41A C46G G50A C62A the yeast fitness was 0.537.
Work on G41A C49U A70U yielded a yeast fitness of 0.708.
For G41A C55G C66U, the yeast fitness was ≤ 0.5.
Variant G41A C60G C61U A65G has a yeast fitness of 0.644.
Work on G41A C60G G63A A65G yielded a yeast fitness of 0.529.
In the case of G41A C60G G67A, the yeast fitness is reported as 0.534.
With G41A C60G U64C A65G the yeast fitness was ≤ 0.5.
G41A C61A showed a yeast fitness of 0.742.
G41A C62A showed a yeast fitness of 0.777.
In the case of G41A C62A A70C, the yeast fitness is reported as ≤ 0.5.
With G41A C62U the yeast fitness was 0.844.
For G41A C62U A69U, the yeast fitness was 0.619.
In the case of G41A G44C C61G, the yeast fitness is reported as ≤ 0.5.
In the case of G41A G48C A57U A65U C66A, the yeast fitness is reported as ≤ 0.5.
With G41A G48C C49U G68A the yeast fitness was ≤ 0.5.
With G41A G50A C60U C66G the yeast fitness was ≤ 0.5.
For G41A G51A C66A, the yeast fitness was ≤ 0.5.
G41A G63A gave a yeast fitness of 0.893.
With G41A G63C the yeast fitness was 0.715.
With G41A G67C the yeast fitness was 0.775.
With G41A G67U A69C the yeast fitness was ≤ 0.5.
For G41A U47A C49U U59C G67C A70U, the yeast fitness was 0.532.
G41A U47C gave a yeast fitness of 0.931.
With G41A U53G U59A C62G the yeast fitness was ≤ 0.5.
Variant G41A U54A has a yeast fitness of 0.674.
With G41A U59G A69C the yeast fitness was ≤ 0.5.
For G41C A42C, the yeast fitness was 0.565.
With G41C A42C C49U the yeast fitness was ≤ 0.5.
Work on G41C A42U yielded a yeast fitness of 0.79.
In the case of G41C A43C A45U C49G U53G A69C, the yeast fitness is reported as ≤ 0.5.
With G41C A43C C66A the yeast fitness was 0.699.
In the case of G41C A43G U54A C66U, the yeast fitness is reported as ≤ 0.5.
Work on G41C A43U U64C yielded a yeast fitness of 0.959.
For G41C A45G G63A C66G G67C, the yeast fitness was ≤ 0.5.
Variant G41C A57G has a yeast fitness of 0.883.
G41C A57U gave a yeast fitness of 0.661.
G41C A57U G63A showed a yeast fitness of 0.567.
In the case of G41C A57U U64C, the yeast fitness is reported as ≤ 0.5.
Work on G41C A69U A70G yielded a yeast fitness of 0.537.
G41C A69U A70U gave a yeast fitness of 0.629.
With G41C C46A C55G the yeast fitness was ≤ 0.5.
In the case of G41C C49A, the yeast fitness is reported as 0.572.
In the case of G41C C49A A69U, the yeast fitness is reported as 0.544.
With G41C C49A G67A the yeast fitness was ≤ 0.5.
Work on G41C C55A yielded a yeast fitness of 0.617.
For G41C C55A A69U, the yeast fitness was ≤ 0.5.
With G41C C55A A70G the yeast fitness was 0.551.
With G41C C55U the yeast fitness was 0.787.
Work on G41C C60G yielded a yeast fitness of 0.695.
For G41C C60U U64G, the yeast fitness was ≤ 0.5.
For G41C C60U U64G G67A, the yeast fitness was ≤ 0.5.
In the case of G41C C61G A65C, the yeast fitness is reported as ≤ 0.5.
Work on G41C C62A yielded a yeast fitness of 0.713.
Work on G41C C62U A69C yielded a yeast fitness of 0.619.
For G41C C66G, the yeast fitness was 0.594.
In the case of G41C G44C C55A, the yeast fitness is reported as 0.563.
For G41C G48A C55A, the yeast fitness was 0.569.
In the case of G41C G48C, the yeast fitness is reported as 0.813.
G41C G48C A69C gave a yeast fitness of 0.606.
G41C G51C gave a yeast fitness of 0.52.
With G41C G52C the yeast fitness was 0.527.
In the case of G41C G52C A69C, the yeast fitness is reported as ≤ 0.5.
For G41C G56A, the yeast fitness was 0.825.
In the case of G41C G58A C61A, the yeast fitness is reported as ≤ 0.5.
G41C G67A gave a yeast fitness of 0.89.
G41C G68A gave a yeast fitness of 0.883.
With G41C G68C the yeast fitness was 0.774.
Variant G41C U59A has a yeast fitness of 0.801.
G41C U64G gave a yeast fitness of 0.735.
In the case of G41U A45U C49U C61G, the yeast fitness is reported as ≤ 0.5.
In the case of G41U C46A A70U, the yeast fitness is reported as 0.632.
Work on A42C yielded a yeast fitness of 0.967.
A42C A43C C55G A57G gave a yeast fitness of 0.641.
In the case of A42C A43U G56C C66U, the yeast fitness is reported as ≤ 0.5.
With A42C A45C G48A the yeast fitness was 0.958.
For A42C A45C G52C, the yeast fitness was ≤ 0.5.
In the case of A42C A45C U53A A65C A69U, the yeast fitness is reported as ≤ 0.5.
For A42C A45G, the yeast fitness was 0.95.
With A42C A45G G51A the yeast fitness was ≤ 0.5.
Work on A42C A45U C46U yielded a yeast fitness of 0.861.
In the case of A42C A57C, the yeast fitness is reported as 0.62.
With A42C A57C C61A the yeast fitness was ≤ 0.5.
For A42C A57U, the yeast fitness was 0.688.
For A42C A65G C66G, the yeast fitness was ≤ 0.5.
For A42C A69C A70U, the yeast fitness was 0.721.
A42C A69G showed a yeast fitness of 0.97.
Variant A42C A69U has a yeast fitness of 0.927.
With A42C A70U the yeast fitness was 1.02.
For A42C C46A, the yeast fitness was 0.783.
A42C C46G showed a yeast fitness of 0.753.
For A42C C46G A65U, the yeast fitness was ≤ 0.5.
A42C C46G C66A showed a yeast fitness of 0.552.
For A42C C49A C66A, the yeast fitness was ≤ 0.5.
With A42C C49G G50A the yeast fitness was 0.507.
Variant A42C C49U has a yeast fitness of 0.939.
With A42C C55A A65U the yeast fitness was ≤ 0.5.
Work on A42C C55G yielded a yeast fitness of 0.612.
With A42C C55G A57C C62U the yeast fitness was ≤ 0.5.
For A42C C55U, the yeast fitness was 0.744.
With A42C C60G C62G G68C the yeast fitness was ≤ 0.5.
In the case of A42C C60U, the yeast fitness is reported as 0.749.
With A42C C60U G68A the yeast fitness was ≤ 0.5.
A42C C61U gave a yeast fitness of 0.668.
For A42C C61U C62G, the yeast fitness was ≤ 0.5.
For A42C C62U A69U, the yeast fitness was 0.689.
With A42C C62U C66U the yeast fitness was 0.507.
A42C C66U showed a yeast fitness of 0.816.
A42C G48C C55U gave a yeast fitness of 0.557.
Variant A42C G48C G67A has a yeast fitness of 0.574.
With A42C G50A U64A the yeast fitness was ≤ 0.5.
Work on A42C G50C yielded a yeast fitness of 0.548.
A42C G51A showed a yeast fitness of 0.849.
In the case of A42C G51A A70C, the yeast fitness is reported as 0.578.
For A42C G52C A69C, the yeast fitness was 0.607.
With A42C G58A C62A the yeast fitness was ≤ 0.5.
In the case of A42C G63C, the yeast fitness is reported as 0.681.
In the case of A42C G63C A69C, the yeast fitness is reported as ≤ 0.5.
For A42C G67A, the yeast fitness was 0.833.
A42C G68A showed a yeast fitness of 0.898.
A42C G68U gave a yeast fitness of 0.873.
Variant A42C U47A G63C A69C has a yeast fitness of 0.578.
Work on A42C U47C A69U yielded a yeast fitness of 0.821.
For A42C U47C G63A, the yeast fitness was 0.692.
With A42C U47C U54A G67C A69U the yeast fitness was ≤ 0.5.
A42C U47G gave a yeast fitness of 0.607.
In the case of A42C U53A U54A, the yeast fitness is reported as ≤ 0.5.
A42C U54A G67C A69U gave a yeast fitness of 0.571.
In the case of A42C U59A, the yeast fitness is reported as 0.764.
Variant A42C U59G has a yeast fitness of 0.752.
Work on A42C U64G yielded a yeast fitness of 0.596.
With A42G the yeast fitness was 0.934.
A42G A43C showed a yeast fitness of 1.17.

From the RNAGym collection of RNA variant scans (doi:10.1126/science.aae0568)
